Experimental data as given in ChEMBL document CHEMBL3621107, “Ring fusion strategy for synthesis and lead optimization of sulfur-substituted anthra[1,2-c][1,2,5]thiadiazole-6,11-dione derivatives as promising scaffold of antitumor agents” (Eur J Med Chem, 2015).

What was measured:
OVCAR-5 = experiment: Cytotoxicity against human OVCAR5 cells assessed as cell growth at 10 uM after 48 hrs by SRB assay relative to control; format: functional; conditions: OVCAR-5, 48 h, read-out: Activity
Outline: (§1)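 First-stage NCI DTP one-dose screen against the 60 human tumour cell line panel. Compounds were tested at a single 10 μM level, and results are given as growth percentage.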

U-251 = experiment: Cytotoxicity against human U251 cells assessed as cell growth at 10 uM after 48 hrs by SRB assay relative to control; format: functional; conditions: U-251, 48 h, read-out: Activity
Outline: (§2)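 NCI-60 one-dose screen run by NCI DTP: each cell line exposed to a single 10 µM dose, and percentage growth recorded against untreated growth.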

Malme-3M = experiment: Cytotoxicity against human MALME-3M cells assessed as cell growth at 10 uM after 48 hrs by SRB assay relative to control; format: functional; conditions: read-out: Activity
Outline: (§3)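 First-stage NCI-60 screen by the NCI Developmental Therapeutics Program. Each compound was tested once at a single concentration of 10 μM against the 60-cell-line panel. Growth percentage was reported for each cell line.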

BT-549 = experiment: Cytotoxicity against human BT549 cells assessed as cell growth at 10 uM after 48 hrs by SRB assay relative to control; format: functional; conditions: BT-549, 48 h, read-out: Activity; outline: as §3
RXF 393 = experiment: Cytotoxicity against human RXF393 cells assessed as cell growth at 10 uM after 48 hrs by SRB assay relative to control; format: functional; conditions: RXF 393, 48 h, read-out: Activity; outline: as §1
SK-MEL-2 = experiment: Cytotoxicity against human SK-MEL-2 cells assessed as cell growth at 10 uM after 48 hrs by SRB assay relative to control; format: functional; conditions: SK-MEL-2, 48 h, read-out: Activity; outline: as §1
TK-10 = experiment: Cytotoxicity against human TK10 cells assessed as cell growth at 10 uM after 48 hrs by SRB assay relative to control; format: functional; conditions: TK-10, 48 h, read-out: Activity; outline: as §2
IGROV-1 = experiment: Cytotoxicity against human IGROV1 cells assessed as cell growth at 10 uM after 48 hrs by SRB assay relative to control; format: functional; conditions: IGROV-1, 48 h, read-out: Activity; outline: as §3
LOX IMVI = experiment: Cytotoxicity against human LOXIMVI cells assessed as cell growth at 10 uM after 48 hrs by SRB assay relative to control; format: functional; conditions: read-out: Activity; outline: as §3
DU-145 [1] = experiment: Cytotoxicity against human DU145 cells after 72 hrs by MTT assay; format: functional, cell-based; conditions: DU-145, 72 h
Outline: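 DU-145 cells grown in RPMI-1640 with 5% heat-inactivated fetal calf serum at 37 °C, 5% CO2. About 2×10^3 cells per well were seeded and incubated for 24 h. Compounds were dissolved in DMSO freshly and diluted into medium (vehicle 0.1% DMSO), then cells were exposed for 72 h. MTT was added for 3 h at 37 °C and absorbance read at 570 nm.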

[2] = Cytotoxicity against human Hs578T cells assessed as cell growth at 10 uM after 48 hrs by SRB assay relative to control; format: functional; conditions: Hs-578T, read-out: Activity; outline: as §3
KM12 = experiment: Cytotoxicity against human KM12 cells assessed as cell growth at 10 uM after 48 hrs by SRB assay relative to control; format: functional; conditions: KM12, 48 h, read-out: Activity; outline: as §3
SK-OV-3 = experiment: Cytotoxicity against human SKOV3 cells assessed as cell growth at 10 uM after 48 hrs by SRB assay relative to control; format: functional; conditions: SK-OV-3, 48 h, read-out: Activity; outline: as §1
HCC 2998 = experiment: Cytotoxicity against human HCC2998 cells assessed as cell growth at 10 uM after 48 hrs by SRB assay relative to control; format: functional; conditions: HCC 2998, 48 h, read-out: Activity; outline: as §3
M14 = experiment: Cytotoxicity against human M14 cells assessed as cell growth at 10 uM after 48 hrs by SRB assay relative to control; format: functional; conditions: M14, 48 h, read-out: Activity; outline: as §3
NCI-H226 = experiment: Cytotoxicity against human NCI-H226 cells assessed as cell growth at 10 uM after 48 hrs by SRB assay relative to control; format: functional; conditions: NCI-H226, 48 h, read-out: Activity; outline: as §1
A498 = experiment: Cytotoxicity against human A498 cells assessed as cell growth at 10 uM after 48 hrs by SRB assay relative to control; format: functional; conditions: A498, 48 h, read-out: Activity; outline: as §3
UACC-62 = experiment: Cytotoxicity against human UACC62 cells assessed as cell growth at 10 uM after 48 hrs by SRB assay relative to control; format: functional; conditions: UACC-62, 48 h, read-out: Activity; outline: as §2
[3] = Cytotoxicity against human EKVX cells assessed as cell growth at 10 uM after 48 hrs by SRB assay relative to control; format: functional; conditions: read-out: Activity; outline: as §3
T47D = experiment: Cytotoxicity against human T47D cells assessed as cell growth at 10 uM after 48 hrs by SRB assay relative to control; format: functional; conditions: read-out: Activity; outline: as §2
SK-MEL-28 = experiment: Cytotoxicity against human SK-MEL-28 cells assessed as cell growth at 10 uM after 48 hrs by SRB assay relative to control; format: functional; conditions: SK-MEL-28, 48 h, read-out: Activity; outline: as §1
HOP-92 = experiment: Cytotoxicity against human HOP92 cells assessed as cell growth at 10 uM after 48 hrs by SRB assay relative to control; format: functional; conditions: HOP-92, 48 h, read-out: Activity; outline: as §3
MDA-MB-231 = experiment: Cytotoxicity against human MDA-MB-231 cells assessed as cell growth at 10 uM after 48 hrs by SRB assay relative to control; format: functional; conditions: MDA-MB-231, 48 h, read-out: Activity; outline: as §1
NCI-H460 = experiment: Cytotoxicity against human NCI-H460 cells assessed as cell growth at 10 uM after 48 hrs by SRB assay relative to control; format: functional; conditions: NCI-H460, 48 h, read-out: Activity; outline: as §1
786-0 = experiment: Cytotoxicity against human 786-0 cells assessed as cell growth at 10 uM after 48 hrs by SRB assay relative to control; format: functional; conditions: 786-0, 48 h, read-out: Activity; outline: as §3
ACHN = experiment: Cytotoxicity against human ACHN cells assessed as cell growth at 10 uM after 48 hrs by SRB assay relative to control; format: functional; conditions: read-out: Activity; outline: as §3
HT-29 = experiment: Cytotoxicity against human HT-29 cells assessed as cell growth at 10 uM after 48 hrs by SRB assay relative to control; format: functional; conditions: HT-29, 48 h, read-out: Activity; outline: as §3
DU-145 [4] = experiment: Cytotoxicity against human DU145 cells assessed as cell growth at 10 uM after 48 hrs by SRB assay relative to control; format: functional; conditions: DU-145, 48 h, read-out: Activity; outline: as §3
NCI-H23 = experiment: Cytotoxicity against human NCI-H23 cells assessed as cell growth at 10 uM after 48 hrs by SRB assay relative to control; format: functional; conditions: NCI-H23, 48 h, read-out: Activity; outline: as §1
SK-MEL-5 = experiment: Cytotoxicity against human SK-MEL-5 cells assessed as cell growth at 10 uM after 48 hrs by SRB assay relative to control; format: functional; conditions: SK-MEL-5, 48 h, read-out: Activity; outline: as §1
PC-3 = experiment: Cytotoxicity against human PC3 cells assessed as cell growth at 10 uM after 48 hrs by SRB assay relative to control; format: functional; conditions: PC-3, 48 h, read-out: Activity; outline: as §1
HCT-15 = experiment: Cytotoxicity against human HCT15 cells assessed as cell growth at 10 uM after 48 hrs by SRB assay relative to control; format: functional; conditions: HCT-15, 48 h, read-out: Activity; outline: as §3

| SMILES | growth at 10 µM (OVCAR-5) [%] | growth at 10 µM (U-251) [%] | growth at 10 µM (Malme-3M) [%] | growth at 10 µM (BT-549) [%] | growth at 10 µM (RXF 393) [%] | growth at 10 µM (SK-MEL-2) [%] | growth at 10 µM (TK-10) [%] | growth at 10 µM (IGROV-1) [%] | growth at 10 µM (LOX IMVI) [%] | IC50 (DU-145 [1]) [µM] | growth at 10 µM [2] [%] | growth at 10 µM (KM12) [%] | growth at 10 µM (SK-OV-3) [%] | growth at 10 µM (HCC 2998) [%] | growth at 10 µM (M14) [%] | growth at 10 µM (NCI-H226) [%] | growth at 10 µM (A498) [%] | growth at 10 µM (UACC-62) [%] | growth at 10 µM [3] [%] | growth at 10 µM (T47D) [%] | other results |
| --- | --- | --- | --- | --- | --- | --- | --- | --- | --- | --- | --- | --- | --- | --- | --- | --- | --- | --- | --- | --- | --- |
| Cc1cc(C)cc(Sc2cc3c(c4nsnc24)C(=O)c2ccccc2C3=O)c1 | 107 | 108 | 102 | 95.1 | 112 | 108 | 132 | 96.7 | 90.2 | > 15 | 105 | 105 | 97.5 | 109 | 100 | 88 | 93.6 | 103 | 100 | 81.1 | growth at 10 µM (SK-MEL-28): 112%; growth at 10 µM (HOP-92): 93.5%; growth at 10 µM (MDA-MB-231): 99.2%; growth at 10 µM (NCI-H460): 105%; growth at 10 µM (786-0): 98.2%; growth at 10 µM (ACHN): 98%; growth at 10 µM (HT-29): 105%; growth at 10 µM (DU-145 [4]): 122%; growth at 10 µM (NCI-H23): 90.4%; growth at 10 µM (SK-MEL-5): 107%; growth at 10 µM (PC-3): 81.3%; growth at 10 µM (HCT-15): 90.9% |
| O=C1c2ccccc2C(=O)c2c1cc(Sc1cc(Cl)ccc1Cl)c1nsnc21 | 109 | 63.6 | 94.3 | 79.7 | 91.5 | 101 | 112 | 78.1 | 73 | > 15 | 72.5 | 101 | 84.1 | 109 | 99 | 112 | 87.7 | 94.1 | 109 | 63.4 | growth at 10 µM (SK-MEL-28): 123%; growth at 10 µM (HOP-92): 65.1%; growth at 10 µM (MDA-MB-231): 82.4%; growth at 10 µM (NCI-H460): 101%; growth at 10 µM (786-0): 67.5%; growth at 10 µM (ACHN): 88.5%; growth at 10 µM (HT-29): 106%; growth at 10 µM (DU-145 [4]): 102%; growth at 10 µM (NCI-H23): 74.6%; growth at 10 µM (SK-MEL-5): 109%; growth at 10 µM (PC-3): 80.6%; growth at 10 µM (HCT-15): 92.8% |
| O=C1c2ccccc2C(=O)c2c1cc(Sc1ccccc1Br)c1nsnc21 | 121 | 11.5 | 35.3 | 52.2 | -8.53 | 35 | 76.5 | 27.9 | -15.3 | 9.58 | 54.2 | 57.9 | 66.7 | 78.4 | 59.5 | 92.1 | 24.2 | 39.6 | 77.7 | -33 | growth at 10 µM (SK-MEL-28): 64.7%; growth at 10 µM (HOP-92): 37.6%; growth at 10 µM (MDA-MB-231): 16.9%; growth at 10 µM (NCI-H460): 58.2%; growth at 10 µM (786-0): -6.19%; growth at 10 µM (ACHN): 25.5%; growth at 10 µM (HT-29): 96.5%; growth at 10 µM (DU-145 [4]): 50.6%; growth at 10 µM (NCI-H23): 18%; growth at 10 µM (SK-MEL-5): 46.3%; growth at 10 µM (PC-3): 4.23%; growth at 10 µM (HCT-15): 39.7% |
